# Assay outcomes (PubChem)
# Shown are actives, neighbours in structure and some others; about 1.4% of the full set was active somewhere.
# FXIa inh – inhibitors of human coagulation factor XIa; P03951; purified FXIa, Boc-Glu-Ala-Arg-AMC fluorogenic substrate; inhibition, % at 5 µM; 220,000 tested, 0.14% active;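 active = inhibition of at least 40%; inactive = inhibition below 40%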;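 note: fluorescence of freed AMC excited at 355 nm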
# FXIIa inh – inhibitors of human coagulation factor XIIa. P00748. purified FXIIa, Boc-QGR-AMC fluorogenic substrate, 2 h. inhibition, % at 5 µM. 220,000 tested, 0.3% active; in the data active = inhibition above about 40%
# thrombin 1536 – inhibitors of human thrombin; inhibition, % at 5 µM; alpha-thrombin, Boc-VPR-AMC fluorogenic substrate cleavage; AID 1046; P00734; 220,000 tested, 0.26% active;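 active = inhibition at or above 40%; inactive = inhibition below 40%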
#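 Material: human alpha-thrombin protein. Incubation: reaction at ambient temperature. Technique: fluorescence of released AMC, ex 355 nm, em 460 nm. Control set: no-compound enzyme wells and no-enzyme blanks. Also added: Boc-VPR-AMC substrate, 15 µM final. Buffer or medium: pH 7.5 Tris (50 mM) with NaCl 150 mM, Tween 20 0.05%.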
# m-calpain inh – blocks pig calpain II enzyme activity; purified calpain II, fluorogenic peptide substrate, 30 min; inhibition, % at 16 µM; 220,000 tested, 0.37% active;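 active = inhibition above about 50%, limit read from the data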
# KLK5 inh – blocks human kallikrein 5 protease activity; recombinant hK5, fluorogenic AMC substrate cleavage; inhibition, % at 5 µM; 210,000 tested, 0.59% active; AID 873;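 active = inhibition of 40% or more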
# Target sequence (Q9Y337 67-293 limits assumed): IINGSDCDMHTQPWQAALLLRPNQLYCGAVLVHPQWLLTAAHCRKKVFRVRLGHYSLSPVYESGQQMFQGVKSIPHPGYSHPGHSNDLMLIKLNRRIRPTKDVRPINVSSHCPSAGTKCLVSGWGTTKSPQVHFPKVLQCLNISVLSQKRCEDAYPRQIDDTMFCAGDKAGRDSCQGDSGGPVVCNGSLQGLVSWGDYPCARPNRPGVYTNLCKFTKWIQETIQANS
# A number is an active result; n = inactive; x = no result given; ! = not confirmed by another sample.
SMILES,FXIa inh,FXIIa inh,thrombin 1536,m-calpain inh,KLK5 inh
Cc1cc2ncn(-c3ncnc4sc5c(c34)CCCC5)c2cc1C,n,n,n,n,n
CCC(Sc1nc2sc(C(=O)OC)c(C)c2c(=O)n1N)C(=O)NCC1CCCO1 (configuration not stated),n,n,n,n,43.4
c1ccc(-c2cc3c(ccc4nonc43)nn2)cc1,n,n,n,n,n
O=C(C(Cc1ccccc1)n1cccc1)N1CCN(c2ncccn2)CC1 (configuration not stated),n,n,n,n,n
Cc1cccc(NC(=O)NCc2ccc3[nH]c(C)cc3c2)c1,n,n,n,97.2,n
Cc1cc(SCC(=O)N(C)CC(=O)Nc2ccc(F)cc2)nc2ccccc12,n,n,n,n,n
COCC(=O)n1nc(-c2ccccc2)nc1NCc1ccc(F)cc1,n,n,90,n,n
CCCCN(CC)CCCNC(=S)Nc1ccc2nc3n(c(=O)c2c1)CCCCC3,n,n,n,64.8,n
C=CCNc1ncnc2c1cnn2-c1ccc(C)cc1C,n,n,n,n,n
CCCc1nc(SCC(=O)c2ccccc2)c2c(=O)n(C)c(=O)n(C)c2n1,n,n,n,53,n
CCCCOc1ccc(-c2nnn(C(C)C(=O)OCC)n2)cc1 (configuration not stated),n,n,n,n,n
COCCNC(=O)c1ccc2c(c1)nc(C)n2-c1cc(OC)c(OC)c(OC)c1,n,n,n,n,n
Cc1nn(C)cc1CN1CCC(CO)(CCOc2ccccc2)CC1,n,n,68.4,n,x
COCC(=O)n1nc(-c2ccccc2)nc1NCc1ccccc1,n,n,91,n,n
COc1cc2c(cc1NC(=S)NC(=O)/C=C/c1ccc(OC)c(OC)c1)oc1ccccc12,n,n,n,n,n
Cc1cc(Nc2ccc(C)c(C)c2)n2nc(C)nc2n1,n,42.4,n,n,n
Cc1onc(-c2c(Cl)cccc2Cl)c1-c1nnc(-c2ccc(Cl)cc2)o1,n,n,n,n,n
Cc1cc2cc(CNC(=O)NC3CCCCC3)ccc2[nH]1,n,n,n,n,n
COc1ccc(/C=C/C(=O)NC(=S)Nc2cc3oc4ccccc4c3cc2OC)cc1,n,n,n,62.4,n
CC(C)=C1C2CCC1C1C(=O)N(NC(=O)COc3ccc(C(C)(C)C)cc3)C(=O)C21 (configuration not stated),n,n,n,n,n
CCC(=O)Nc1cc(C(C)C)c(O)cc1C,n,n,n,n,82.7
O=C(NCc1ccccc1Cl)C1CCCN(c2nc3ccsc3c(=O)s2)C1 (configuration not stated),n,n,n,52.8,n
CCOC(=O)C1CCCN(C(=O)c2cc3nc(-c4cccc(OC)c4)cc(C(F)(F)F)n3n2)C1 (configuration not stated),n,n,n,n,54.4
C/C(CC(=O)NCCCN1CCOCC1)=N\NC(=O)COc1ccc(Cl)cc1,n,n,n,n,n
Cc1cc2ncn(-c3ncnc4sc5c(c34)CCC(C)C5)c2cc1C (configuration not stated),n,n,n,66,n
SMILES,FXIa inh,FXIIa inh,thrombin 1536,m-calpain inh,KLK5 inh
CCc1nnc(NC(=O)CSc2nc3c(cc2C#N)CCCC3)s1,n,n,n,n,49
O=C(/C=C/c1cccc(Cl)c1)NCc1ccncc1,n,n,n,n,47.2
COc1ccc(C2=Nn3c(nnc3-c3ccco3)SC2)cc1,n,n,n,50.8,n
Cc1cccc(NC(=O)CN2C(=O)N/C(=C/c3cc(C)n(-c4ccncc4)c3C)C2=O)c1,n,n,n,n,n
CCSc1nnc(NC(=O)c2ccco2)s1,n,n,44,n,n
CCc1oc2ccccc2c1C(=O)c1cc(Br)c(O)c(Br)c1,n,n,n,55.4!,n
CCNc1ccc2c(Cl)cc(=O)oc2c1,n,56,n,n,n
COC(=O)C(NC(=O)c1ccco1)(Nc1nc(C)cs1)C(F)(F)F (configuration not stated),n,54.4,n,n,n
Cc1cc(NC(=S)NC(=O)C2CC2)ccc1Br,n,n,n,n,n
CC1=CC(C)(C)n2c(O)c(C3=NC(=S)NC3=O)c3cc(OC(=O)c4cccc5ccccc45)cc1c32,n,n,n,n,n
CCc1nc(Nc2ccccc2)c2oc3ccccc3c2n1,n,n,n,n,n
Cc1ccccc1NC(=O)CSc1nc2ccccc2o1,n,n,n,n,50.5
COCCOC(=O)C(C#N)c1nc2ccccc2nc1N1CCN(Cc2ccccc2)CC1 (configuration not stated),n,n,n,n,n
CCOC(=O)c1c(N)nn(C(=O)C(C)C)c1-c1ccc(OC)cc1,n,n,n,n,n
C/C(CC(=O)NCCCN1CCOCC1)=N\NC(=O)COc1ccc(C)cc1,n,n,n,n,47
C=C(C)CNC(=S)N/N=C/c1ccc([N+](=O)[O-])cc1,n,n,n,n,n
COc1cc2nc(=S)n3[nH]c(CCn4nc(C)cc4C)nc3c2cc1OC,n,n,n,n,n
COc1ccc(/C(N)=N/OC(=O)C2CCC(=O)N2S(=O)(=O)c2ccc(C)cc2)cc1 (configuration not stated),n,n,n,n,n
COC(=O)Cc1ccc(NC(=S)N2CCN(c3ccc(F)cc3)CC2)cc1,n,n,53.2,n,72.0
Cc1n[nH]c(C)c1CCC(=O)N/N=C/c1cccs1,n,47.9,n,n,69.0
Cc1ccc(NC(C)C(=O)N/N=C/c2c[nH]c3ccccc23)cc1 (configuration not stated),n,n,n,n,n
Cc1ccc(OCCOCCN2CCN(C)CC2)c([N+](=O)[O-])c1,n,n,n,n,n
O=C(c1ccc(C(F)(F)F)cc1)c1c[nH]c(C(=O)NCCCn2ccnc2)c1,n,n,n,n,n
COCCNC(=O)c1sc2ncn(CC(=O)Nc3ccc(C)c(Cl)c3)c(=O)c2c1C,n,n,n,n,n
COc1ccc(CC(=O)N2CCC(Nc3nc4ccccc4n3Cc3ccc(F)cc3)CC2)cc1,n,n,n,n,59.9
SMILES,FXIa inh,FXIIa inh,thrombin 1536,m-calpain inh,KLK5 inh
CC(=O)Nc1nnc(SCc2cccc(F)c2)s1,n,n,n,n,n
O=C(COc1ccccc1C(=O)O)Nc1ccc(SC(F)F)cc1,n,n,48.4,n,x
C/C(=N\NC(=O)c1cccc(N/N=C(\C)c2ccncc2)c1)c1ccncc1,n,n,n,n,n
Cc1cc(C)cc(OCC(=O)NNC(=O)CN2C(=O)c3ccccc3C2=O)c1,n,n,84.9,n,53.5
Cc1cc(/C=C(\C#N)C(=O)Nc2ccc(Cl)cc2)c(C)n1-c1ccc(N2CCOCC2)c([N+](=O)[O-])c1,n,n,n,n,n
CCCCOc1ccc(NC(=O)C2OC3OC(C)(C)OC3C3OC(C)(C)OC23)cc1 (configuration not stated),n,n,n,n,n
CCOC(=O)N1CCN(C(=O)c2ccc3c(=O)n(Cc4ccc(OC)cc4)c(=S)[nH]c3c2)CC1,n,n,n,n,48
CCCn1c(=S)[nH]c2cc(C(=O)N3CCN(c4ccccc4OC)CC3)ccc2c1=O,n,n,n,n,n
COc1ccc(-c2cc(C(F)F)n3ncc(C(=O)n4ccnc4C)c3n2)cc1,n,n,88,n,n
